From publication PMC9111184 (Current Research in Pharmacology and Drug Discovery, 2022)

Legend:
Caco-2 cell monolayers = assay type: cell-based, Human; settings: relative to cholesterol alone, 24 h
Method in brief: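 Caco-2 seeded at 2–4 x 10^4 cells/cm2 on transwell inserts (0.4 μm pore) and grown 16 days into monolayers. TEER was read before and after; monolayers above […] were accepted. Test compound was added apically in DMEM together with 5 mM cholesterol, with plain DMEM basolateral. After 24 h at 37 °C, 5% CO2, both sides were sampled for RP-HPLC-DAD. Cholesterol permeation % = amount transported/initial apical amount.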

Permeability = assay type: in vitro ADME; settings: human, Caco-2
Method in brief: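 Monolayers were Caco-2 grown 16 days on 0.4 μm-pore transwell inserts after seeding at 2–4 x 10^4 cells/cm2, with TEER above 250 Ω/cm2 checked before and after. Test compound in DMEM containing 5 mM cholesterol went apically and DMEM basolaterally for 24 h, 37 °C, 5% CO2. Both compartments were quantified by RP-HPLC-DAD. Papp = (dQ/dt)/(A × C0), using basolateral appearance rate, membrane area and initial concentration.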

Caco-2 cells = experiment: FTIR analysis of treated cells; assay type: cell-based, Human; settings: phenolic compounds 1 mM, 24 h
Method in brief: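 Cell suspension at ~1.2 × 10^6 cells/mL was seeded onto CaF2 windows and left overnight. Cells were then exposed 24 h to phenolic test compounds at 1 mM or another test compound at 100 μM; untreated cells served as control. FTIR spectra covered 900–3000 cm−1 at 4 cm−1 resolution, averaging 128 scans, and were normalized to Amide II. Spectra were Savitsky-Golay smoothed (eight points) and second-derivative processed; 4 replicates.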

[1] = MTT cytotoxicity on Caco-2 cell line; assay type: cell-based; settings: human, Caco-2 cells
Method in brief: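 MTT viability test: 2 × 10^4 cells per well, pre-incubated 48 h at 37 °C, 5% CO2. Test compound in FBS-free DMEM was added at 0.025–1 mg/mL (phenolic acids) or 0.1–1 mM (other compound) for 24 h, then MTT reagent. Absorbance was read at 595 nm minus 630 nm, and viability expressed as % of untreated control; eight replicates per concentration.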

SMILES: O=C(/C=C/c1ccc(O)c(O)c1)O[C@@H]1C[C@](O)(C(=O)O)C[C@@H](O)[C@H]1O [ChA, chlorogenic acid]
- Decrease in cholesterol permeability (Caco-2 cell monolayers): 80.29%
- Papp at 24 h (Permeability): 1.38 ×10⁻⁶ cm/s
- Change of band at 1081 cm−1 relative to control (Caco-2 cells): increase
- Change of bands at 965, 1081 and 1240 cm−1 (DNA bands) relative to control (Caco-2 cells; Ezetimibe 100 μM): decrease

SMILES: O=C1[C@H](CC[C@H](O)c2ccc(F)cc2)[C@@H](c2ccc(O)cc2)N1c1ccc(F)cc1 [EZ, ezetimibe, reference compound]
- Decrease in cholesterol permeability (Caco-2 cell monolayers): 96.60%
- IC50 at 24 h [1]: 228 µM
- Papp at 24 h (Permeability): 2.94 ×10⁻⁶ cm/s

SMILES: O=C(/C=C/c1ccc(O)c(O)c1)O[C@H](Cc1ccc(O)c(O)c1)C(=O)O [RA, rosmarinic acid]
- Decrease in cholesterol permeability (Caco-2 cell monolayers): 85.65%
- Papp at 24 h (Permeability): 1.68 ×10⁻⁶ cm/s
- Change of bands at 965, 1081 and 1240 cm−1 (DNA bands) relative to control (Caco-2 cells; Ezetimibe 100 μM): decrease
- Change of random coil structures at 1650 cm−1 vs untreated cells (Caco-2 cells; Ezetimibe 100 μM): increase
- Change of β-sheets band area at ∼1637 and 1683 cm−1 vs untreated cells (Caco-2 cells; Ezetimibe 100 μM): increase

SMILES: O=C(O)/C=C/c1cccc(O)c1 [m-CA, m-coumaric acid]
- Decrease in cholesterol permeability (Caco-2 cell monolayers): 77.70%
- Change of bands at 965, 1081 and 1240 cm−1 (DNA bands) relative to control (Caco-2 cells; Ezetimibe 100 μM): decrease
- Change of β-sheets band area at ∼1637 and 1683 cm−1 vs untreated cells (Caco-2 cells; Ezetimibe 100 μM): didn't show any changes
